Laboratory results reported in ChEMBL document CHEMBL2202967, “Synthesis, characterization and biological evaluation of ureidofibrate-like derivatives endowed with peroxisome proliferator-activated receptor activity” (J Med Chem, 2012).
Calls of active or inactive are those of the source. The rule behind the calls is not given here.

Assays:
[1] = molecular target: T1, Peroxisome proliferator-activated receptor gamma (Homo sapiens, UniProt P37231); assay: Agonist activity at human GAL4-fused PPARgamma ligand binding domain expressed in HepG2 cells after 20 hrs by luciferase reporter gene transactivation assay; assay type: cell-based
T1 sequence (P37231 whole entry): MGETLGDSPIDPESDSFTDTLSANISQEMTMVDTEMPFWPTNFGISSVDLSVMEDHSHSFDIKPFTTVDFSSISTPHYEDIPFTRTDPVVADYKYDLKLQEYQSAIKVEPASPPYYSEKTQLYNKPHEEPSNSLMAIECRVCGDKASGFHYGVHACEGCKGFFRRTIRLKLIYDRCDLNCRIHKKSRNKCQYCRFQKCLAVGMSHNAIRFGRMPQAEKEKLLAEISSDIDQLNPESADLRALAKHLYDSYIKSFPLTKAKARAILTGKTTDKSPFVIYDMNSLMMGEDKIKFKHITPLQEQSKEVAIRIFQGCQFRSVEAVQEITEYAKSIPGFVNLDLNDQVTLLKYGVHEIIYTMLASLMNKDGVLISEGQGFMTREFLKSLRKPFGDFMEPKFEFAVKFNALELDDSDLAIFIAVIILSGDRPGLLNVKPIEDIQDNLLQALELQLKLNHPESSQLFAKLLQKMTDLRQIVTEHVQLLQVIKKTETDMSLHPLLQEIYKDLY

[2] = molecular target: T2, Peroxisome proliferator-activated receptor alpha (Homo sapiens) (UniProt Q07869); assay: Agonist activity at human GAL4-fused PPARalpha ligand binding domain expressed in HepG2 cells after 20 hrs by luciferase reporter gene transactivation assay relative to WY14643; assay type: cell-based
T2 sequence (whole entry): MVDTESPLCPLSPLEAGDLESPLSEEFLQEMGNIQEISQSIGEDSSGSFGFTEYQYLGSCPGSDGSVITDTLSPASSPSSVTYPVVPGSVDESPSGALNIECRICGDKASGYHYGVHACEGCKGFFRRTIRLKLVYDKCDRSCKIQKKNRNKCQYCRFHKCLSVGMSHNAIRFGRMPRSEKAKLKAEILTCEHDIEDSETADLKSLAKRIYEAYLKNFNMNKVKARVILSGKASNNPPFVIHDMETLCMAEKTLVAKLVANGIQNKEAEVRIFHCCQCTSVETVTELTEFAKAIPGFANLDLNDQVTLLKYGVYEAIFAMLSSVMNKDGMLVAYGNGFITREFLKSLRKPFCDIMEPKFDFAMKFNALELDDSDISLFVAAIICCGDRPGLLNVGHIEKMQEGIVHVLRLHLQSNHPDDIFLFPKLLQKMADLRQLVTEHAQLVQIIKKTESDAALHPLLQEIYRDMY
In short: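 GAL4-human PPARα LBD chimera (30 ng) with Gal5-TK luciferase reporter (100 ng) and pCMVβgal (250 ng), calcium-phosphate transfected into HepG2 (MEM, 10% FBS) seeded 10⁵ cells/well. Ligands added 4 h post-transfection for 20 h, in triplicate. Luciferase read in cell extracts, normalised to β-galactosidase activity. Experiments repeated at least twice.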

[3] = molecular target: T3, Peroxisome proliferator-activated receptor gamma (Homo sapiens) (UniProt P37231); conditions: BL21-DE3
T3 sequence (whole entry): T1 sequence (P37231 whole entry)

[4] = molecular target: T4, Peroxisome proliferator-activated receptor alpha (Homo sapiens, UniProt Q07869); assay: Agonist activity at human GAL4-fused PPARalpha ligand binding domain expressed in HepG2 cells after 20 hrs by luciferase reporter gene transactivation assay; assay type: cell-based
T4 sequence (Q07869 whole entry): T2 sequence (whole entry)
In short: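 HepG2 cells in MEM with 10% heat-inactivated FBS, seeded at 10⁵ cells/well and transfected after 24 h by calcium phosphate. Plasmids: Gal4-PPARα LBD (30 ng), pGal5TKpGL3 luciferase reporter (100 ng) and pCMVβgal (250 ng). Ligands added 4 h post-transfection, for 20 h, in triplicate. Luciferase read in cell extracts, with β-galactosidase activity measured alongside; experiments repeated at least twice.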

[5] = molecular target: T5, Peroxisome proliferator-activated receptor delta (Homo sapiens, UniProt Q03181); assay: Agonist activity at human GAL4-fused PPARdelta ligand binding domain expressed in COS-1 cells after 20 hrs by luciferase reporter gene transactivation assay; assay type: cell-based
T5 sequence (Q03181 whole entry): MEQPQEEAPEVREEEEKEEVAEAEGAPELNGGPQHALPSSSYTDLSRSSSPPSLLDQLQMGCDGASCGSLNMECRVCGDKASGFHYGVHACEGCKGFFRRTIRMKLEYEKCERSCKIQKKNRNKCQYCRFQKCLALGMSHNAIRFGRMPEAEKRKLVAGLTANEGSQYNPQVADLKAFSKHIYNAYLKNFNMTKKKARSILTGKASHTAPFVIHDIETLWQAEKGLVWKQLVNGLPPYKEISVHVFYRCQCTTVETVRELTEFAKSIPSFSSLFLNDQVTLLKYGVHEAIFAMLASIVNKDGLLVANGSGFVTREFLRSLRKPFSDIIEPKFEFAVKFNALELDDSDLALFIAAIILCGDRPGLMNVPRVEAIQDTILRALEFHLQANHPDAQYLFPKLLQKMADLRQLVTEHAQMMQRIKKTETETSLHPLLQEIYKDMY

[6] = molecular target: T1, Peroxisome proliferator-activated receptor gamma; assay: Binding affinity to PPARgamma ligand binding domain by isothermal titration calorimetry
Mus musculus [7] = assay: Reduction of visceral fat weight in high fat diet fed-induced obesity and insulin resistance C57Bl/6J mouse model at 10 mg/kg/day, po administered once daily for 2 weeks measured on day 12 by in vivo magnetic resonance imaging analysis; assay type: functional, organism-based
In short: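 Mice fed a high-fat diet for 16 weeks were gavaged daily for 2 weeks in 0.5% hypromellose. Under 1% isoflurane they were scanned at 4.7 T with sixteen 1 mm axial T1-weighted slices from kidneys to bladder. Visceral fat was expressed as percentage of total image area, 3 mice per group.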

Mus musculus [8] = assay: Reduction of body weight in high fat diet fed-induced obesity and insulin resistance C57Bl/6J mouse model at 10 mg/kg/day, po administered once daily for 2 weeks relative to control; assay type: functional
In short: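 Male C57Bl/6J mice, 6 weeks old, on high-fat diet for 16 weeks. Then dosed once daily for 2 weeks by oral gavage in 0.5% hypromellose; doses chosen in a preliminary dose-finding study. Body weight measured at end of treatment versus HFD controls, 6 mice per group.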

Mus musculus [9] = assay: Induction of PPARalpha-mediated upregulation of Acadl mRNA expression in liver of high fat diet fed-induced obesity and insulin resistance C57Bl/6J mouse model at 100 mg/kg/day, po administered once daily for 2 weeks by real time qPCR analysis; assay type: functional, organism-based
In short: (§1)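 Livers came from mice fed a high-fat diet for 16 weeks, then gavaged once daily for 2 weeks in 0.5% hypromellose, and were snap-frozen at sacrifice. Total RNA was extracted with Trizol and cleaned up on RNeasy columns. 1 μg RNA was used for mRNA quantitation.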

Mus musculus [10] = assay: Induction of PPARalpha-mediated upregulation of Acox1 mRNA expression in liver of high fat diet fed-induced obesity and insulin resistance C57Bl/6J mouse model at 100 mg/kg/day, po administered once daily for 2 weeks by real time qPCR analysis; assay type: functional, organism-based; in short: as §1
Mus musculus [11] = assay: Induction of PPARalpha-mediated upregulation of Acadm mRNA expression in liver of high fat diet fed-induced obesity and insulin resistance C57Bl/6J mouse model at 100 mg/kg/day, po administered once daily for 2 weeks by real time qPCR analysis; assay type: functional, organism-based; in short: as §1
Mus musculus [12] = assay: Increase in liver weight in high fat diet fed-induced obesity and insulin resistance C57Bl/6J mouse model at 100 mg/kg/day, po administered once daily for 2 weeks; assay type: functional, organism-based
[13] = Solubility of the compound in HEPES buffer; assay type: physicochemical
LoVo [14] = assay: Antitumor activity against human LoVo cells assessed as inhibition of cell proliferation after 1 day by MTT assay; assay type: functional, cell-based; conditions: 24 h
In short: (§2)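 MTT assay with 10,000 cells/well seeded on day 1. Ligands added on day 2 at 1, 5, 10, 50 and 100 μM, from 20 mM DMSO stocks, for 1 or 2 days. Six replicate wells per drug, untreated control column. IC50 is the concentration giving 0.5 fraction affected versus untreated controls, taken from dose–effect curves. Each experiment in triplicate.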

HT-29 [15] = assay: Antitumor activity against human HT-29 cells assessed as inhibition of cell proliferation after 2 days by MTT assay; assay type: functional, cell-based; conditions: HT-29, 48 h; in short: as §2
HCT-15 [16] = assay: Antitumor activity against human HCT15 cells assessed as inhibition of cell proliferation after 2 days by MTT assay; assay type: functional, cell-based; conditions: HCT-15, 48 h; in short: as §2
LoVo [17] = assay: Antitumor activity against human LoVo cells assessed as inhibition of cell proliferation after 2 days by MTT assay; assay type: functional, cell-based; conditions: 48 h; in short: as §2
HT-29 [18] = assay: Induction of apoptosis in human HT-29 cells at IC50 by Annexin V-FITC/propidium iodide staining based flow cytometry; assay type: functional, cell-based; conditions: TDE = time-dependent effect
HT-29 [19] = assay: Antitumor activity against human HT-29 cells assessed as inhibition of cell proliferation after 1 day by MTT assay; assay type: functional, cell-based; conditions: HT-29, 24 h; in short: as §2
HCT-15 [20] = assay: Antitumor activity against human HCT15 cells assessed as inhibition of cell proliferation after 1 day by MTT assay; assay type: functional, cell-based; conditions: HCT-15, 24 h; in short: as §2

For `Cc1cccc(Nc2cc(Cl)nc(SCC(=O)O)n2)c1C` [PIRINIXIC ACID], the EC50 ([1]; hepg2) was “Not Active”.
Molecule `CCCCCCCN(CCc1ccc(O[C@@H](C)C(=O)O)cc1)c1nc2ccccc2o1` has an EC50 ([1]; read-out: EC50) of 2300 nM, an Emax [2] of 78% and a deltaT [3] of 2 °C. It also gave an EC50 ([4]; read-out: EC50) of 620 nM, an EC50 ([5]; read-out: EC50) of 850 nM and a Kd [6] of 3300 nM.
With `CN(CCOc1ccc(CC2SC(=O)NC2=O)cc1)c1ccccn1` (centres undefined) [ROSIGLITAZONE] the Emax [2] was “inactive”, the inhibition (Mus musculus [7]) was “inactive” and the EC50 ([4]; hepg2) was “Not Active”. For the same molecule, the inhibition (Mus musculus [8]) was “inactive”.
For `CC(C)OC(=O)C(C)(C)Oc1ccc(C(=O)c2ccc(Cl)cc2)cc1`, the Activity (Mus musculus [9]) was “Active”, the Activity (Mus musculus [10]) was “Active” and the Activity (Mus musculus [11]) was “Active”. For the same molecule, the Activity (Mus musculus [12]) was “Active”.
`CCCCCCCN(CCc1ccc(OCC(=O)O)cc1)c1nc2ccccc2o1` showed an EC50 ([1]; read-out: EC50) of 800 nM, an Emax [2] of 87% and an EC50 ([4]; read-out: EC50) of 122 nM. The EC50 ([5]; read-out: EC50) was 570 nM and the Kd [6] was 7700 nM.
For `CCCCCCCN(CCc1ccc(O[C@@H](Cc2ccccc2)C(=O)O)cc1)c1nc2ccccc2o1.NC1CCCCC1`, the solubility [13] was “Insoluble”, the EC50 ([1]; read-out: EC50) was 1700 nM and the EC50 ([4]; hepg2) was “Not Active”. The EC50 ([5]; cos-1) was “Not Active”.
With `CCCCCCCN(CCc1ccc(O[C@H](Cc2ccccc2)C(=O)O)cc1)c1nc2ccccc2o1.NC1CCCCC1` the solubility [13] was “Insoluble”, the EC50 ([1]; read-out: EC50) was 2700 nM and the EC50 ([4]; read-out: EC50) was 1720 nM. The EC50 ([5]; cos-1) was “Not Active”.
In the case of `CCCc1c(OCCCOc2ccc(OCC(=O)O)cc2)ccc(C(C)=O)c1O`, the EC50 ([1]; hepg2) is reported as “Not Active”, the EC50 ([4]; hepg2) is reported as “Not Active” and the EC50 ([5]; read-out: EC50) is reported as 21 nM.
Molecule `Cc1c(C)c2c(c(C)c1O)CCC(C)(COc1ccc(CC3SC(=O)NC3=O)cc1)O2` (centres undefined) [TROGLITAZONE] has an IC50 (LoVo [14]) greater than 100000 nM, an IC50 (HT-29 [15]) of 50000 nM and an IC50 (HCT-15 [16]) of 50900 nM. For the same molecule, the IC50 (LoVo [17]) was 65000 nM, the Activity (HT-29 [18]) was “tde” and the IC50 (HT-29 [19]) was greater than 100000 nM. The IC50 (HCT-15 [20]) was greater than 100000 nM.
Molecule `CCCCCCCN(CCc1ccc(O[C@H](C)C(=O)O)cc1)c1nc2ccccc2o1` has an EC50 ([1]; read-out: EC50) of 150 nM, an Emax [2] of 93% and a deltaT [3] of 2 °C. It also gave an EC50 ([4]; read-out: EC50) of 25 nM, an EC50 ([5]; read-out: EC50) of 130 nM and a Kd [6] of 1500 nM.
